Measurements: article PMC5559291 (Journal of the American Chemical Society, 2015)
Where two headings read alike, the source gives them in different places.

Assays:
[1] = Persistence of Aβ40 protofibrils in quiescent solution; type: physicochemical
[2] = type: physicochemical
[3] = Size exclusion chromatography; type: physicochemical; settings: protofibril sample; SEC deemed unreliable by the authors
Method in brief: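 Superose 6 10/300 GL column (Vc = 24 ml); 50 μl Aβ40 sample injected and eluted at 0.5 ml/min. The column was equilibrated in either 10 mM sodium phosphate (pH 7.4) or 20 mM NaOH, with or without 150 mM NaCl. Apparent molecular weight was read from elution volume.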

[4] = ref 7c, 7d, cited from earlier work
[5] = typical values; cited from earlier work
Sedimentation velocity = type: physicochemical
[6] = type: physicochemical; settings: from sedimentation velocity on diluted samples
Method in brief: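 Diluted neutral-pH and protofibril Aβ40 samples were loaded into 12 mm path-length cells, equilibrated 2 h at 20.0° C, and spun at 20,000-50,000 rpm. Detection used absorbance at 280 nm and Rayleigh interference. Data were analysed as continuous c(s) distributions of Lamm equation solutions with maximum-entropy regularization, and sedimentation coefficients were corrected to 20° C water.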

[7] = 37° C; cited from earlier work
[8] = protofibril sample, 2.0 mM Aβ40

Aβ40: 40-residue amyloid-β peptide, made by FMOC solid-phase synthesis
stability of protofibrils ([1]; quiescent solutions at pH 7.5, TEM): stable for at least several weeks
persistence of protofibrils ([1]; room temperature, without sonication or agitation of the Aβ40 solution): at least 20 days
monomeric fraction ([2]; high pH samples): > 90%
fraction of protofibrillar assemblies ([2]; protofibril samples): > 90%
apparent molecular weight of a large fraction of material [3]: greater than 1 MDa
incubation time for evolution of spherical assemblies to mature fibrils ([4]; TEM, without sonication or agitation): more than 50 h
size of long-lived spherical assemblies ([4]; formed at 4° C, pH 7.4, 100 μM peptide): ~650 kDa
quasi-equilibrium solubility of mature fibrils [5]: less than 1 μM
apparent molar mass of slowly sedimenting species (Sedimentation velocity; neutral pH sample, 2.0 mM Aβ40): 4.7 kDa
estimated molar masses of aggregates (Sedimentation velocity; neutral pH sample, 2.0 mM Aβ40): around 0.4 MDa
sedimentation coefficients of aggregates (broadly distributed around) (Sedimentation velocity; neutral pH sample, 2.0 mM Aβ40): around 11 S
aggregates as fraction of the loading signal (Sedimentation velocity; neutral pH sample, 2.0 mM Aβ40, pH 7.5): approximately 75%
sedimentation coefficient of slowly sedimenting species (Sedimentation velocity; neutral pH sample, 2.0 mM Aβ40, remaining material): ~0.6 S
apparent molar masses of rapidly sedimenting species (Sedimentation velocity; [8]): roughly 10 MDa
fraction of material consisting of rapidly sedimenting species (Sedimentation velocity; [8]): approximately 95%
quasi-equilibrium solubility of Aβ40 assemblies ([6]; neutral pH sample): greater than 10 μM
quasi-equilibrium solubility of Aβ40 assemblies ([6]; protofibril sample): greater than 10 μM

Aβ42: 42-residue amyloid-β peptide; literature results only
time for subsequent conversion to fibrils [7]: ≤ 12 days
